Sampled rows, rich in hits. Any-hit rate of the full collection: about 2.5%.
MEKK3 PB1 HTS – raises or lowers MEK5 binding to the human MEKK3 PB1 domain. AID 1529. Q99759. bead-based flow cytometry, Alexa488-MEK5 binding to MEKK3; actives lie on both sides; 0 = blocked by unlabeled MEK5, 100 = vehicle. 290,000 tested, 1.4% active. binding response (% of control), % at 10 µM;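 active = binding response more than 3 SD above or below the average of its plate-row segment, actives on both sides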;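 also: Alexa488 bead fluorescence after subtracting the streptavidin-only scavenger bead signal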
ABCB1 block – blocks JC-1 efflux by human ABCB1 transporter; P08183; CCRF-Adr cells, flow cytometry; inhibition, % at 6.6 µM; 190,000 tested, 0.067% active; AID 1326; in the data active = inhibition above about 40%;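 also: 0% = vehicle and 100% = reference inhibitor; higher value means more JC-1 retained so stronger ABCB1 efflux block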
MEKK2mut PB1 HTS – signal of MEK5 binding to mutant human MEKK2 PB1 domain | percent response, % at 10 µM | 290,000 tested, 0.35% active | bead flow cytometry, Alexa488-MEK5 binding to MEKK2 mutant | AID 1530; in the data active = percent response above about 24%, passing the limit was not always enough
ABCG2 inh – human ABCG2 inhibition, ABCB1 as counter-screen | Q9UNQ0 | 190,000 tested, 0.1% active | IgMXP3 cells, JC-1 efflux, flow cytometry | inhibition, % at 6.6 µM;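 active = inhibition above 80%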;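 also: 0% = DMSO and 100% = nicardipine control wells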
Target sequence (Q9UNQ0 whole entry, looked up): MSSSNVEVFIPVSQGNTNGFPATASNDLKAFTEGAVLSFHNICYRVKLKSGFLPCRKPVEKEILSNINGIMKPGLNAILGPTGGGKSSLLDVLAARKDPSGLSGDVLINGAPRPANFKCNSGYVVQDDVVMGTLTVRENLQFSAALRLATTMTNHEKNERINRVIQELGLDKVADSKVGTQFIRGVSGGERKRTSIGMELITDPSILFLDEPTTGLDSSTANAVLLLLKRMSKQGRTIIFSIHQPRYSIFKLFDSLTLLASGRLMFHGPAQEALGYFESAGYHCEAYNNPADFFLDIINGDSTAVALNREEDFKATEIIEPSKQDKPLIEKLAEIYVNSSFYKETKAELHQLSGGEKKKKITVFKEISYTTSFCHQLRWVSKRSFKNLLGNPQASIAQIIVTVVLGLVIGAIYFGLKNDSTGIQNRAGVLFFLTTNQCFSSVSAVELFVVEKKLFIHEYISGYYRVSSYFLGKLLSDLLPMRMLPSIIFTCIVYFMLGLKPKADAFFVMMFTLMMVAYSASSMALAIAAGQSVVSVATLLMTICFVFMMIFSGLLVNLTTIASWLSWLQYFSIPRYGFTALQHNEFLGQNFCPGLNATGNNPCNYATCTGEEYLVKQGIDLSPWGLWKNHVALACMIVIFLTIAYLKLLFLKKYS
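material = IgMXP3 (ABCG2) plus far-red-tagged CCRF-Adr (ABCB1) cells | amount = 3 million cells/mL, equal mix of both lines | also added = JC-1 transporter substrate | dosing = one concentration, 6.6 µM final | schedule = 10 min at 25 °C | measured by = flow cytometric JC-1 green MFI at 530 nm | read-out basis = percent efflux inhibition, scaled nicardipine 100% to DMSO 0%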
MEKK2wt PB1 HTS – raises or lowers MEK5 binding to wildtype human MEKK2 PB1 domain. Q9Y2U5. AID 1531. bead flow cytometry, Alexa488-MEK5 binding to MEKK2 WT; actives lie on both sides. 290,000 tested, 1.1% active. binding response (% of control), % at 10 µM; in the data active = binding response below about 67% or above about 130%
Efflux pump mplx – inhibitors of Candida antifungal efflux pumps expressed in yeast; S. cerevisiae Candida pump triplex, Nile Red efflux; inhibition, % at 10 µM; 330,000 tested, 0.44% active; AID 485275;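 active = plate passing quality check with inhibition over a set limit, or well fluorescence over plate mean plus 4 SD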;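 also: Nile Red retained in pooled yeast measured as flow cytometry median fluorescence; 0% = buffer negative control and 100% = Enniatin B positive control; higher means more Nile Red kept so more efflux inhibition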
MEKK2wt confirm – raises or lowers MEK5 binding to wildtype human MEKK2, retest; shares compounds with MEKK3 PB1 HTS; bead flow cytometry, Alexa488-MEK5 binding to MEKK2 WT; actives lie on both sides; binding response (% of control), % at 10 µM; 5,900 tested, 2.4% active; AID 1892; in the data active = binding response below about 16% or above about 210%; inactive = in between
MEKK2mut-MEK5 – signal of MEK5 binding to mutant human MEKK2, retest | shares compounds with MEKK3 PB1 HTS | bead flow cytometry, Alexa488-MEK5 binding to MEKK2 mutant | percent response, % at 10 µM | 5,900 tested, 2% active | AID 1893; in the data active = percent response mostly above about 71%, no sharp cut-off; inactive = mostly below about 38%;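 also: higher means compound restores mutant binding toward wildtype level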
MEKK3 confirm – confirmation of inhibitors of MEK5 binding to human MEKK3. shares compounds with MEKK3 PB1 HTS. bead flow cytometry, Alexa488-MEK5 binding to MEKK3; active compounds read low. binding response (% of control), % at 10 µM. 5,900 tested, 1.8% active. AID 1894;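 active = binding response below 72% of control, or above a set upper limit, though filed actives all read lower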;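 also: 100% = DMSO only wells and 0% = binding blocked by excess unlabeled MEK5; lower values mean stronger disruption of MEK5 binding to MEKK3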
Starred values were filed as active, the others as inactive; x = no result given; ! = not confirmed by another sample; [ ] = another dose, or the depositor's remark.

SMILES | MEKK3 PB1 HTS | ABCB1 block | MEKK2mut PB1 HTS | ABCG2 inh | MEKK2wt PB1 HTS | Efflux pump mplx | MEKK2wt confirm | MEKK2mut-MEK5 | MEKK3 confirm
CCc1ccc(OCCn2cccn2)cc1 | 97 | 1 | -2 | 7 | 99 | 0 | x | x | x
CCC1(CC)C(=O)C2=C3C1[C@H](C(=O)OC)CC(C(=O)OC)C[C@H]3n1c(=O)n(-c3ccccc3)c(=O)n1[C@H]2C (stereo partly drawn) | 80*[inhibitor] | x | -4 | x | 86 | 0 | 96 | 1 | 97
COc1cc(/C=N\NC(=O)CNC(=O)C2COc3ccccc3O2)ccc1O (stereo not drawn) | 134* | 0 | 29 | 28 | 170* | 0 | 95 | -2 | 97
O=C(CN1CCOCC1)Nc1ccccc1Sc1ccccc1 | 91 | 1 | -4 | 7 | 94 | 0 | x | x | x
Cc1cccc(-n2nc3c(c2NC(=O)c2ccc(Br)o2)CSC3)c1 | 102 | -1 | -1 | -2 | 96 | 0 | x | x | x
CCOC(=O)c1ccc(NC(=S)Nc2ccccc2)cc1 | 64*[inhibitor] | 0 | 1 | 1 | 93 | 0 | 97 | -1 | 101
COc1cc2c(cc1NC(=O)Nc1ccc(C)cc1)oc1ccccc12 | 113 | -1 | 24* | -1 | 141* | 0 | 132 | -1 | 95
O=C(NS(=O)(=O)Oc1ccc(F)c(Cl)c1)OC[C@@H]1CCCN2CCCCC12 (stereo partly drawn) | 103 | 0 | 0 | 1 | 99 | 0 | x | x | x
CCOc1cc(NC(=S)NCC2CCCO2)c(OCC)cc1NC(=O)c1ccc(OC)cc1 (stereo not drawn) | 130* | 1 | 1 | 14 | 106 | 0 | 96 | -1 | 103
CCN1CCN(Cc2ccc(NC(=O)c3ccc(C)c(NC(=O)c4ccnnc4)c3)cc2C(F)(F)F)CC1 | 81*[inhibitor] | x | -6 | x | 99 | 0 | 112 | 5 | 103
COc1cccc(/C=N/NC(=O)CCc2n[nH]c(=O)[nH]c2=O)c1O | 128* | 1 | 0 | 10 | 103 | 0 | 109 | 5 | 103
COc1cc(OC)cc(C(=O)Nc2cc(-c3cn4cccnc4n3)ccc2C)c1 | 103 | 1 | 1 | 16 | 103 | 0 | x | x | x
CC(C)NS(=O)(=O)c1ccc(CCC(=O)Nc2ccc3c(c2)OCCO3)cc1 | 164* | 0 | 3 | 8 | 114 | 0 | 101 | -2 | 95
C[C@@H](NC(=O)c1[nH]cnc1C(=O)Nc1nccs1)c1ccccc1 | x | x | x | x | x | 0 | x | x | x
N#CCCN1CCN(C(=O)c2c(N)no[n+]2[O-])CC1 | 128* | 0 | 0 | -1 | 112 | 0 | 99 | -5 | 102
O=C(NCCSc1ccccc1)c1ccccc1Cl | 156* | 1 | 1 | 25 | 110 | 0 | 102 | -2 | 104
CC(N=c1ccccn1C(=O)Nc1ccc(F)cc1)c1ccco1 (stereo not drawn) | 0.0*[inhibitor] | 0 | -39 | 2 | -4.0*[inhibitor] | 0 | 95 | -18 | 95
COc1ccccc1NC(=S)NCc1ccc2c(c1)OCO2 | 113 | -1 | -1 | -4 | 98 | 0 | x | x | x
COc1cccc(-c2c(C(=O)N/N=C(\C)c3ccco3)nnn2-c2nonc2N)c1 | 101 | x | 4 | x | 102 | 0 | x | x | x
CCN(CC)CCCNC(=S)N1CCN(c2nc(-c3ccccc3)cs2)CC1 | 103 | x | 23 | x | 143* | 0 | 129 | 45 | 108
CCOCCCNC(=O)c1cc2c(s1)-c1ccccc1SC2 | 101 | x | -1 | x | 101 | 0 | x | x | x
C=CCNC(=S)Nc1ccc2cn[nH]c2c1 | 99 | x | 1 | x | 100 | 0 | x | x | x
Cc1ccc(-c2nc(C#N)c(NCc3cccc4c3OCO4)o2)cc1 | 70*[inhibitor] | 0 | -17 | 0 | 80 | 0 | 94 | -6 | 100
Cc1ccc(-c2nsc(SCC(=O)NCC3CCCO3)n2)cc1 (stereo not drawn) | 98 | 0 | -9 | 3 | 93 | 0 | x | x | x
NC(=O)C[n+]1cccc2ccccc21 | 102 | 0 | 7 | 1 | 107 | 0 | x | x | x
SMILES | MEKK3 PB1 HTS | ABCB1 block | MEKK2mut PB1 HTS | ABCG2 inh | MEKK2wt PB1 HTS | Efflux pump mplx | MEKK2wt confirm | MEKK2mut-MEK5 | MEKK3 confirm
CCSc1nnc(NC(=O)C2Cc3ccccc3CN2S(=O)(=O)CC)s1 (stereo not drawn) | 12*[inhibitor] | 1 | -1 | 2 | 16*[inhibitor] | 1 | 99 | 2 | 104
Cc1ccc(C2(C)NC(=O)N(CC(=O)Nc3c(C)n(C)n(-c4ccccc4)c3=O)C2=O)cc1 (stereo not drawn) | 106 | 0 | 20 | 2 | 131 | 0 | x | x | x
CCCCN(CC)CCCNC(=S)Nc1ccc2nc3n(c(=O)c2c1)CCCCC3 | 94 | 2 | -1 | 11 | 98 | 0 | x | x | x
O=C(C[C@H]1C/C=C\CCC(=O)O[C@@H](c2ccccc2)CNC1=O)NCCO | x | x | x | x | x | 0 | x | x | x
Cc1nc(N)c(C#N)c(-c2ccccc2)c1C | 100 | 1 | 0 | 4 | 105 | 0 | x | x | x
COc1ccc(C2CC(c3ccccc3F)=NN2c2ccc(S(N)(=O)=O)cc2)cc1 (stereo not drawn) | x | x | x | x | x | 0 | x | x | x
COc1ccc(C(CNC(=O)c2ccc(C)c(S(=O)(=O)Nc3ccccc3OC)c2)N2CCCC2)cc1 (stereo not drawn) | 112 | x | 29* | x | 154* | -1 | 162 | 44 | 114
O=C(O)c1ccccc1-c1ccccc1C(=O)Nc1ccc2c(c1)CCC2 | 101 | x | 3 | x | 105 | 0 | x | x | x
CC(C)C(NCC(=O)Nc1ccccc1C(=O)NC1CC1)c1ccccc1 (stereo not drawn) | x | x | x | x | x | 0 | x | x | x
CCOC(=O)c1ccc2c(c1)nc(SCC(=O)c1cc3ccccc3o1)n2CC | 73*[inhibitor] | 1 | -51 | 3 | 55*[inhibitor] | 0 | 98 | -3 | 100
O=C(O)c1cccc(NC(=S)NC(NC(=O)c2ccccc2[N+](=O)[O-])C(Cl)(Cl)Cl)c1 (stereo not drawn) | 103 | 0 | 2 | 2 | 101 | 0 | x | x | x
